From ChEMBL document CHEMBL1149097, “Orally active antimalarials: hydrolytically stable derivatives of 10-trifluoromethyl anhydrodihydroartemisinin” (J Med Chem, 2004)
In brackets after ≈: the same amount, converted by molar mass.

Legend:
Mus musculus [1] = assay: In vivo antimalarial activity against Plasmodium berghei NK173 in mice (Mus musculus) by intraperitoneal route at a concentration of 35.5 uM/kg at day 4; type: functional
Summary of the method: (§1)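 Female CD1 mice (18-20 g) were infected with P. berghei NK 173 at (1-5) × 10^6 parasitized red cells, following the Peters test. Groups held 5-10 mice. Drug was given intraperitoneally at 35.5 µmol·kg⁻¹. Survival was followed to 20 days postinfection.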

Plasmodium falciparum [2] = assay: In vitro inhibitory concentration against chloroquine-resistant Plasmodium falciparum FcB1; type: functional, organism-based
Summary of the method: (§2)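 [3H]hypoxanthine uptake assay on chloroquine-resistant P. falciparum FcB1 (Colombia) and W2 (Indochina) in continuous human erythrocyte culture. Ring-stage synchronized parasites at 0.5% parasitemia and 1% final hematocrit received serially diluted drug, with methanol or DMSO at no more than 0.1% final. Plates ran 42 h at 37 °C in a candle jar, then freeze-thaw, harvest and scintillation counting. IC50 came from nonlinear regression of log dose-response, from at least three experiments.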

Mus musculus [3] = assay: In vivo antimalarial activity against Plasmodium berghei NK173 in mice (Mus musculus) by intraperitoneal route at a concentration of 35.5 uM/kg at day 11; type: functional; summary of the method: as §1
Plasmodium falciparum [4] = assay: In vitro inhibitory concentration against chloroquine-resistant Plasmodium falciparum W2; type: functional, organism-based; summary of the method: as §2
Mus musculus [5] = assay: In vivo effective dose evaluated against Plasmodium berghei N by subcutaneous administration in mice (Mus musculus); type: functional; conditions: sc
Summary of the method: (§3)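 P. berghei N infection in mice, with drug given subcutaneously or orally, per the Peters protocol. Parasitemia was read on day 4 and expressed as percent reduction at 10 mg/kg. ED50 and ED90 in mg/kg were derived from the same test.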

Mus musculus [6] = assay: In vivo effective dose evaluated against Plasmodium berghei N by peroral administration in mice (Mus musculus); type: functional; conditions: po; summary of the method: as §3
Mus musculus [7] = assay: In vivo antimalarial activity against Plasmodium berghei NK 173 in mice (Mus musculus) by intraperitoneal route at a concentration of 35.5 uM/kg at day 5; type: functional; summary of the method: as §1
Mus musculus [8] = assay: Percentage reduction of parasitaemia at day 4 at a concentration of 10 mg/kg by subcutaneous administration; type: functional; summary of the method: as §3
Mus musculus [9] = assay: In vivo effective dose was evaluated against Plasmodium berghei N by peroral administration in mice (Mus musculus); type: functional; conditions: po; summary of the method: as §3
Mus musculus [10] = assay: Compound was evaluated for percentage reduction of parasitaemia at day 4 at a concentration of 10 mg/kg by peroral administration; type: functional; conditions: route oral; summary of the method: as §3
Mus musculus [11] = assay: In vivo effective dose was evaluated against Plasmodium berghei N by sub cutaneous administration in mice (Mus musculus); type: functional; summary of the method: as §3
Mus musculus [12] = assay: In vivo effective dose was evaluated against Plasmodium berghei N by subcutaneous administration in mice (Mus musculus); type: functional; conditions: sc; summary of the method: as §3
Mus musculus [13] = assay: In vivo antimalarial activity against Plasmodium berghei NK 173 in mice (Mus musculus) by intraperitoneal route at a concentration of 35.5 uM/kg at day 12; type: functional; summary of the method: as §1
Mus musculus [14] = assay: In vivo antimalarial activity against Plasmodium berghei NK 173 in mice (Mus musculus) by intraperitoneal route at a concentration of 35.5 uM/kg at day 10; type: functional; summary of the method: as §1
[15] = Solubility in PBS AT pH 7.4 was determined after incubation at 25 degree C; type: physicochemical
[16] = Log D value between octanol and PBS at pH7.4; type: physicochemical; conditions: pH 7.4
[17] = pKa value was determined; type: physicochemical
[18] = Solubility in oral formulation was determined after incubation at 25 degree C; type: physicochemical
[19] = Plasma clearance following 10 mg/kg intravenous or 50 mg/kg oral dosing in rats; type: ADME, organism-based; conditions: rat, read-out: Activity
Summary of the method: (§4)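 Male Sprague-Dawley rats (280-320 g) were cannulated the day before, then fasted with free access to water, n = 2 per route. The iv dose was nominally 10 mg/kg, about 3 mg/mL in 10% ethanol/15 mM citrate-buffered 0.1 M Captisol, pH 3, infused over 5 min. The oral dose was nominally 50 mg/kg, given by gavage as a suspension in 0.5% HPMC, 0.5% benzyl alcohol and 0.4% Tween 80 in 0.9% NaCl. Carotid blood was sampled over 8 h, and plasma was quantified by HPLC/MS.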

[20] = Volume of distribution following 10 mg/kg intravenous or 50 mg/kg oral dosing in rats was determined; type: ADME, organism-based; conditions: rat, in vivo; read-out: Activity; summary of the method: as §4
[21] = Oral bioavailability in rat (dose 10 mg/kg i.v. and 50 mg/kg p.o.); type: ADME, organism-based; conditions: in vivo; summary of the method: as §4
[22] = Solubility in iv formulation was determined after incubation at 25 degree C
[23] = Partition coefficient between octanol and water (logP); type: physicochemical

C[C@@H]1CC[C@H]2C(COCCO)=C(C(F)(F)F)O[C@@H]3OC4(C)CC[C@@H]1[C@]32OO4 (single isomer, unassigned)
Parasitemia (Mus musculus [1]): 2% | IC50 (Plasmodium falciparum [2]): 2.4 nM

CCNCC1=C(C(F)(F)F)O[C@@H]2O[C@]3(C)CCC4[C@H](C)CC[C@@H]1[C@]42OO3 (stereo partly drawn)
Parasitemia (Mus musculus [3]): 66% | IC50 (Plasmodium falciparum [4]): 13.4 nM | ED90 (Mus musculus [5]): < 10 mg/kg | ED50 (Mus musculus [6]): < 10 mg/kg | Parasitemia (Mus musculus [7]): 5% | Reduction (Mus musculus [8]): 98.1% | ED90 (Mus musculus [9]): < 10 mg/kg | Reduction (Mus musculus [10]): 96% | ED50 (Mus musculus [11]): < 10 mg/kg

C[C@@H]1CC[C@H]2C(COCC(O)CO)=C(C(F)(F)F)O[C@@H]3OC4(C)CCC1[C@]32OO4 (single isomer, unassigned)
IC50 (Plasmodium falciparum [2]): 3.7 nM

CCOCC1=C(C(F)(F)F)O[C@@H]2OC3(C)CC[C@H]4[C@H](C)CC[C@@H]1[C@@]24OO3 (single isomer, unassigned)
Parasitemia (Mus musculus [1]): 0.4% | Parasitemia (Mus musculus [3]): 30% | IC50 (Plasmodium falciparum [4]): 25 nM | ED90 (Mus musculus [5]): < 10 mg/kg | Reduction (Mus musculus [8]): 100% | Reduction (Mus musculus [10]): 15.6% | ED50 (Mus musculus [11]): < 10 mg/kg

Cc1ccc(S(=O)(=O)NCC2=C(C(F)(F)F)O[C@@H]3OC4(C)CC[C@H]5[C@H](C)CC[C@@H]2[C@@]35OO4)cc1 (single isomer, unassigned)
IC50 (Plasmodium falciparum [2]): 19.1 nM

CC1=C(C(F)(F)F)O[C@@H]2OC3(C)CC[C@H]4[C@H](C)CC[C@@H]1[C@@]24OO3 (single isomer, unassigned)
Parasitemia (Mus musculus [1]): 0% | Parasitemia (Mus musculus [3]): 34% | IC50 (Plasmodium falciparum [2]): 6 nM

CC(=O)OCC1=C(C(F)(F)F)O[C@@H]2OC3(C)CC[C@H]4[C@H](C)CC[C@@H]1[C@@]24OO3 (single isomer, unassigned)
IC50 (Plasmodium falciparum [2]): 1.7 nM

C[C@@H]1CC[C@H]2C(CN3CCOCC3)=C(C(F)(F)F)O[C@@H]3OC4(C)CCC1[C@]32OO4 (single isomer, unassigned)
Parasitemia (Mus musculus [1]): 18% | ED50 (Mus musculus [12]): < 10 mg/kg | ED90 (Mus musculus [5]): < 10 mg/kg | IC50 (Plasmodium falciparum [2]): 3.1 nM | ED50 (Mus musculus [6]): < 10 mg/kg | Reduction (Mus musculus [8]): 98.1% | Parasitemia (Mus musculus [13]): 45% | ED90 (Mus musculus [9]): < 10 mg/kg | Reduction (Mus musculus [10]): 93.3%

C[C@@H]1CC[C@H]2C(CNS(C)(=O)=O)=C(C(F)(F)F)O[C@@H]3OC4(C)CC[C@@H]1[C@]32OO4 (single isomer, unassigned)
IC50 (Plasmodium falciparum [2]): 20 nM

C[C@@H]1CC[C@H]2C(CN)=C(C(F)(F)F)O[C@@H]3OC4(C)CC[C@@H]1[C@]32OO4 (single isomer, unassigned)
Parasitemia (Mus musculus [1]): 0.7% | IC50 (Plasmodium falciparum [2]): 4.4 nM

C[C@H]1[C@H](OC(=O)CCC(=O)O)O[C@@H]2O[C@@]3(C)CC[C@H]4[C@H](C)CC[C@@H]1[C@@]24OO3 [ARTESUNATE]
ED90 (Mus musculus [5]): 10.5 mg/kg | ED50 (Mus musculus [6]): 5.4 mg/kg | Reduction (Mus musculus [8]): 90% | ED90 (Mus musculus [9]): 15.3 mg/kg | ED50 (Mus musculus [11]): 2.8 mg/kg

CNCC1=C(C(F)(F)F)O[C@@H]2OC3(C)CC[C@H]4[C@H](C)CC[C@@H]1[C@@]24OO3 (single isomer, unassigned)
IC50 (Plasmodium falciparum [2]): 9.2 nM

C[C@@H]1CC[C@H]2C(CC(C(=O)O)C(=O)O)=C(C(F)(F)F)O[C@@H]3O[C@]4(C)CC[C@@H]1[C@]32OO4
IC50 (Plasmodium falciparum [4]): > 1000 nM

C[C@@H]1CC[C@H]2C(CN=[N+]=[N-])=C(C(F)(F)F)O[C@@H]3OC4(C)CC[C@@H]1[C@]32OO4 (single isomer, unassigned)
IC50 (Plasmodium falciparum [2]): 10 nM

C[C@@H]1CC[C@H]2C(CNCCN)=C(C(F)(F)F)O[C@@H]3O[C@]4(C)CCC1[C@]32OO4 (stereo partly drawn)
Parasitemia (Mus musculus [1]): 0% | IC50 (Plasmodium falciparum [2]): 1.2 nM | Parasitemia (Mus musculus [14]): 25%

C[C@@H]1CC[C@H]2C(CO)=C(C(F)(F)F)O[C@@H]3OC4(C)CCC1[C@]32OO4 (single isomer, unassigned)
Parasitemia (Mus musculus [1]): 40% | IC50 (Plasmodium falciparum [2]): 7.5 nM

CC1=CO[C@@H]2OC3(C)CC[C@H]4[C@H](C)CC[C@@H]1[C@@]24OO3 (single isomer, unassigned) [ANHYDRODIHYDROARTEMISININ]
Parasitemia (Mus musculus [1]): 18% | IC50 (Plasmodium falciparum [2]): 20 nM

C[C@@H]1CC[C@H]2C(CN3CCN(CCO)CC3)=C(C(F)(F)F)O[C@@H]3OC4(C)CC[C@@H]1[C@]32OO4 (single isomer, unassigned)
solubility [15]: 234 µg/mL (≈ 507 µM) | logD [16]: 3.46 | pKa [17]: 6.59 | Parasitemia (Mus musculus [3]): 37% | IC50 (Plasmodium falciparum [4]): 15.2 nM | solubility [18]: 676 µg/mL (≈ 1460 µM) | clearance [19]: 149 mL/min/kg | ED90 (Mus musculus [5]): < 10 mg/kg | ED50 (Mus musculus [6]): < 10 mg/kg | Parasitemia (Mus musculus [7]): 0.5% | Vd [20]: 11.8 L/kg | Reduction (Mus musculus [8]): 100% | bioavailability [21]: 34.6% | solubility [22]: > 3000 µg/mL | logP [23]: 3.52 | ED90 (Mus musculus [9]): < 10 mg/kg | Reduction (Mus musculus [10]): 100% | ED50 (Mus musculus [11]): < 10 mg/kg

COC(=O)C(C(=O)OC)C1=C(C(F)(F)F)O[C@@H]2OC3(C)CCC4[C@H](C)CC[C@@H]1[C@]42OO3 (single isomer, unassigned)
IC50 (Plasmodium falciparum [4]): > 1000 nM

C=CCOCC1=C(C(F)(F)F)O[C@@H]2OC3(C)CC[C@H]4[C@H](C)CC[C@@H]1[C@@]24OO3 (single isomer, unassigned)
IC50 (Plasmodium falciparum [2]): 6 nM

COCCOCC1=C(C(F)(F)F)O[C@@H]2OC3(C)CC[C@H]4[C@H](C)CC[C@@H]1[C@@]24OO3 (single isomer, unassigned)
Parasitemia (Mus musculus [1]): 6% | IC50 (Plasmodium falciparum [2]): 2.7 nM

CO[C@H]1O[C@@H]2O[C@@]3(C)CC[C@H]4[C@H](C)CC[C@@H]([C@H]1C)[C@@]24OO3 [ARTEMETHER]
solubility [15]: 63.4 µg/mL (≈ 212 µM) | Parasitemia (Mus musculus [1]): 0% | Parasitemia (Mus musculus [3]): 32% | solubility [18]: 256 µg/mL (≈ 858 µM) | clearance [19]: 114 mL/min/kg | IC50 (Plasmodium falciparum [2]): 3.5 nM | Vd [20]: 8.4 L/kg | bioavailability [21]: 1.4% | solubility [22]: 4700 µg/mL (≈ 15800 µM)

C[C@@H]1CC[C@H]2C(COCc3ccccc3)=C(C(F)(F)F)O[C@@H]3OC4(C)CC[C@@H]1[C@]32OO4 (single isomer, unassigned)
IC50 (Plasmodium falciparum [4]): 20 nM
